Reference: ChEMBL document CHEMBL1128317, “Phenoxypropylamines: a new series of squalene synthase inhibitors” (J Med Chem, 1995)

Each molecule was assayed against T1, Squalene synthase (Rattus norvegicus, UniProt Q02769) (assay: Inhibition of rat microsomal squalene synthase).
T1 sequence (Q02769 whole entry): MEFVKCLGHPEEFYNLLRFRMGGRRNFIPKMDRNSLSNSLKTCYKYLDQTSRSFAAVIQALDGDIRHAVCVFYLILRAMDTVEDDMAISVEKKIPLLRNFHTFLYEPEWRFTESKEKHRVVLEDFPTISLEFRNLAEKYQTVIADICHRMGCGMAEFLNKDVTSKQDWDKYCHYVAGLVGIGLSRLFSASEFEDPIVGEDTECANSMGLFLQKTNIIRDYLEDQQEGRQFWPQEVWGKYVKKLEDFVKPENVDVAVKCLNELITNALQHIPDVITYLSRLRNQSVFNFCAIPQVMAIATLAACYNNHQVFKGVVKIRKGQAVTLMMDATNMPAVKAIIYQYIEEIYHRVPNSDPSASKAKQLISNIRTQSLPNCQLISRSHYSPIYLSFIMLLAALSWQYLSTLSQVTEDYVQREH
Procedure, shortened: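 Rat liver microsomal protein (20 μg) incubated at 37 °C in 50 mM potassium phosphate with 4.95 mM MgCl2, 9.9 mM KF and 0.9 mM NADPH. 1-[3H]farnesyl pyrophosphate was added to 20 μM final, and the reaction was stopped after 15 min with 4% KOH. Labeled squalene was isolated on a C18 column. IC50 was derived from % inhibition versus controls (duplicates per concentration, 6–8 controls).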
Work on CC(C)NCCCOc1ccccc1Cc1ccccc1 yielded an IC50 of 12 nM. Work on C=CCc1cc(-c2ccccc2)ccc1OCCCNC(C)C yielded an IC50 of 0.004 nM. Molecule CC(C)=CCC/C(C)=C/c1ccccc1OCCCN(C)C(C)C has an IC50 greater than 2500 nM. In the case of C=CCc1cc(C(=O)CCC)ccc1OCC(O)CNC(C)C (stereo not given), the IC50 is reported as 4.5 nM. With CCCCOc1ccc(OCCCNC(C)C)cc1 the IC50 was 56 nM. C=CCc1cc(OCCCC)ccc1OCCCNC(C)C gave an IC50 of 0.6 nM. Molecule CC(=O)Nc1ccc(OCCCNC(C)C)cc1 has an IC50 greater than 2500 nM. Work on CC(C)NCCCOc1ccc(-c2cccnc2)cc1 yielded an IC50 greater than 2500 nM. With C=CCc1cc(NC(C)=O)ccc1OCCCNC(C)C the IC50 was 65 nM. C=CCc1cc(C(=O)CCC)ccc1OCCCNC(C)C gave an IC50 of 1 nM. C=CCc1cc(N)ccc1OCCCNC(C)C showed an IC50 of 250 nM. For CC(C)NCCCOc1ccc(-c2ccccc2)cc1, the IC50 was 170 nM. In the case of C=CCc1ccccc1OCCCNC(C)C, the IC50 is reported as 56 nM. C=CCc1cc(C(=O)OCC)ccc1OCCCNC(C)C showed an IC50 of 0.05 nM. For CC(C)NCC(O)COc1ccc(-c2ccccc2)cc1 (stereo not given), the IC50 was 3000 nM. Molecule CCOC(=O)c1ccc(OCC(O)CNC(C)C)cc1 (stereo not given) has an IC50 of 1400 nM. In the case of CCC(=O)Nc1ccc(OCC(O)CNC(C)C)c(Cc2ccccc2)c1 (stereo not given), the IC50 is reported as 900 nM. Molecule CC(C)NCC(O)COc1ccccc1Cc1ccccc1 (stereo not given) has an IC50 of 8800 nM. In the case of CC(C)NCCCOc1cccc(-c2ccccc2)c1, the IC50 is reported as 600 nM. Work on CCC(=O)Oc1ccc(OCCCNC(C)C)cc1 yielded an IC50 of 3 nM. Molecule CCC(=O)Nc1ccc(OCCCNC(C)C)c(Cc2ccccc2)c1 has an IC50 of 0.6 nM. With CCCCOc1ccc(OCC(CNC(C)C)OC)cc1 (stereo not given) the IC50 was 3300 nM. For C=CCc1cc(NC(=O)CC)ccc1OCCCNC(C)C, the IC50 was 5 nM. In the case of CC(C)=CCC/C(C)=C/CC/C(C)=C/CCOP(=O)(O)C(=O)O, the IC50 is reported as 30000 nM. C=CCc1ccccc1OCC(O)CNC(C)C (stereo not given) [ALPRENOLOL] gave an IC50 of 4200 nM.
